ChEMBL document CHEMBL5620424, “Design, synthesis and evaluation of novel 2-phenyl-3-(1H-pyrazol-4-yl)pyridine positive allosteric modulators for the M4 mAChR” (Eur J Med Chem, 2023)
Active and inactive are the calls of the source. The rule behind the calls is not given here.

What was measured:
[1] = target: Muscarinic acetylcholine receptor M3 (Homo sapiens) (UniProt P20309); assay: Positive allosteric modulation at human M3 mAChR expressed in Flp-In-CHO cells at 10 uM incubated for 5 mins by […]; format: cell-based
Sequence of Muscarinic acetylcholine receptor M3 (Homo sapiens) (P20309 whole entry, looked up): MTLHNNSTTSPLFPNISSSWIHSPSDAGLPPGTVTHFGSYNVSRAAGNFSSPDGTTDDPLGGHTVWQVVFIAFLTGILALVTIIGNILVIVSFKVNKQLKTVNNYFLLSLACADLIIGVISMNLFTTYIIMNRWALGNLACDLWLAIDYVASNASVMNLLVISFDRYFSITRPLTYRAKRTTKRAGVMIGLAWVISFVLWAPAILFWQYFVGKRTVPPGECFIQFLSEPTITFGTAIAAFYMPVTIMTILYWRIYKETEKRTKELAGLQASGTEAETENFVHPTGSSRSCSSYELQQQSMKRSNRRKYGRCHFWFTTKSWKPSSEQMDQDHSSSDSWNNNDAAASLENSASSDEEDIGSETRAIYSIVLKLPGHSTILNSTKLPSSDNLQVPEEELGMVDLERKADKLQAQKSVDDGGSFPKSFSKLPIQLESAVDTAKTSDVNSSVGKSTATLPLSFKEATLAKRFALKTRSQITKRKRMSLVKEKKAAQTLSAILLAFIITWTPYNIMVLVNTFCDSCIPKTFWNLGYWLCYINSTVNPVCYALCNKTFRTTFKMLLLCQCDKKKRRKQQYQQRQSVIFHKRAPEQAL
Outline: (§1)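 FlpInCHO cells stably expressing human M1–M5 mAChRs, serum-deprived in HBSS 4 h at 37 °C, then ACh (10 nM–10 μM) with or without modulator at 10 μM for 5 min at 37 °C. Cells lysed and frozen overnight. pERK1/2 measured by AlphaScreen SureFire Ultra, as % of response to 10% FBS.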

[2] = target: T1, Muscarinic acetylcholine receptor M2 (Homo sapiens) (UniProt P08172); assay: Positive allosteric modulation at human M2 mAChR expressed in Flp-In-CHO cells at 10 uM incubated for 5 mins by […]; format: cell-based; outline: as §1
T1 sequence (whole entry): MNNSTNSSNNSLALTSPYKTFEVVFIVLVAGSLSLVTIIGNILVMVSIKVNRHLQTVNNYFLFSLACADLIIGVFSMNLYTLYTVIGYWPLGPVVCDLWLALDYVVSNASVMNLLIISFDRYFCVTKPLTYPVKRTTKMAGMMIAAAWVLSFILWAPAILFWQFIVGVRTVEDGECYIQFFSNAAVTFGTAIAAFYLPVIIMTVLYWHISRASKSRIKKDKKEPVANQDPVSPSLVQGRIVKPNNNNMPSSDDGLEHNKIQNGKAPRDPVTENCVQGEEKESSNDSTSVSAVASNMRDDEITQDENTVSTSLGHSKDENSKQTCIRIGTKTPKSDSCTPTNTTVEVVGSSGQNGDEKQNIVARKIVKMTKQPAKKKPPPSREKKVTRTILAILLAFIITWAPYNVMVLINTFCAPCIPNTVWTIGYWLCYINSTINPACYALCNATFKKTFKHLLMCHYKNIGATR

[3] = Drug concentration in brain of naive C57BL/6J mouse at 10 mg/kg, ip measured after 20 to 30 mins; format: ADME, organism-based; settings: in vivo, time 20-30 min, read-out: Ct
Outline: (§2)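 Male C57Bl/6J mice, naïve, 10–12 weeks old, dosed i.p. at 10 mg/kg in 10% DMSO, 1.1% Tween 80, 21.8 mM Tris. Blood by cardiac puncture under anaesthesia at 20 or 90 min (n = 2–3 per time point). Brain concentration corrected for compound in brain vasculature. Mean nM ± SEM reported; Kp = Cbrain/Cplasma, reported as a range.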

[4] = target: T2, Muscarinic acetylcholine receptor M4 (Homo sapiens) (UniProt P08173); assay: Positive allosteric modulation at human M4 mAChR expressed in Flp-In-CHO cells co-expressing CAMYEL biosensor assessed as efficacy of ACh-mediated cAMP signalling (log tau B) incubated for 5 mins by BRET assay; format: functional, cell-based; settings: filed as positive allosteric modulator
T2 sequence (whole entry): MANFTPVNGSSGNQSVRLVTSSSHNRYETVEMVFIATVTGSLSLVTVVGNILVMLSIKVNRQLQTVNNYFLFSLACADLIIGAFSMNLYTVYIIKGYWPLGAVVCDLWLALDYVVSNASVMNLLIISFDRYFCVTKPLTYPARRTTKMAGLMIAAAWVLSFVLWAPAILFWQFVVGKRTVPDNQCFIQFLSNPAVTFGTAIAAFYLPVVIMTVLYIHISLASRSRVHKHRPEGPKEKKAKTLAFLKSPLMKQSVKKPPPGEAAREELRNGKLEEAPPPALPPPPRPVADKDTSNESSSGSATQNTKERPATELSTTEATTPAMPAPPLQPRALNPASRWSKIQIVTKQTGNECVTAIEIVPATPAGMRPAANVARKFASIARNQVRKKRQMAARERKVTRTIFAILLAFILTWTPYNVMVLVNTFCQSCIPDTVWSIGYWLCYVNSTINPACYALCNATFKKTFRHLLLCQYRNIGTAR
Outline: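 CAMYEL-transfected FlpInCHO-hM4 cells (48 h post-transfection) given ACh and modulator concentration ranges in full interaction design, 5 min at 37 °C; BRET read with coelenterazine h. Fit to complete operational model of allosterism and agonism with ACh KA and modulator KB fixed from binding assays. Gives log τB and log αβ. 4–5 experiments in duplicate.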

[5] = Drug concentration in plasma of naive C57BL/6J mouse at 10 mg/kg, ip measured after 90 mins; format: ADME, organism-based; outline: as §2
[6] = Drug concentration in plasma of naive C57BL/6J mouse at 10 mg/kg, ip measured after 20 to 30 mins; format: ADME, organism-based; settings: in vivo, time 20-30 min; outline: as §2
[7] = target: T3, Muscarinic acetylcholine receptor M5 (Homo sapiens) (UniProt P08912); assay: Positive allosteric modulation at human M5 mAChR expressed in Flp-In-CHO cells at 10 uM incubated for 5 mins by […]; format: cell-based; outline: as §1
T3 sequence (whole entry): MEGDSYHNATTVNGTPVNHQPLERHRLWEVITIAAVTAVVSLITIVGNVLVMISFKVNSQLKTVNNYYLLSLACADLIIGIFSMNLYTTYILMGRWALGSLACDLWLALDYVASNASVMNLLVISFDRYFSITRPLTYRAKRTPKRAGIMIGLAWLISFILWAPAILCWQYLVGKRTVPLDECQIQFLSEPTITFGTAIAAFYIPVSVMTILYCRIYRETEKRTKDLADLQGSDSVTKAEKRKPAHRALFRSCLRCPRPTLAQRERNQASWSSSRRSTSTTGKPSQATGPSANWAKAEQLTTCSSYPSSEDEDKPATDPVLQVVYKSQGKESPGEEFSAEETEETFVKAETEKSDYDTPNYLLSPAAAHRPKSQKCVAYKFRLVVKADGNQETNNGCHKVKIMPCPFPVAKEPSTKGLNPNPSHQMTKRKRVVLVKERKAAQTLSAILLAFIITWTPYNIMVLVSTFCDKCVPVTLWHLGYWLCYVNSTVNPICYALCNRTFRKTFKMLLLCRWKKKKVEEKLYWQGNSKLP

[8] = Ratio of drug concentration in brain to plasma of naive C57BL/6J mouse at 10 mg/kg, ip; format: ADME, organism-based; settings: read-out: BPR; outline: as §2
[9] = target: T2, Muscarinic acetylcholine receptor M4 (Homo sapiens); assay: Positive allosteric modulation at Rluc-tagged human M4 mAChR expressed in Flp-In-CHO cells co-expressing eYFP-tagged beta-arrestin 2 assessed as efficacy of ACh-mediated beta-arrestin 2 recruitment (log tau B) incubated for 5 mins by luminometry; format: cell-based; settings: filed as positive allosteric modulator
Outline: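 FlpInCHO cells co-transfected with human M4-Rluc8 (20 ng/well) and β-arrestin-2-eYFP (80 ng/well) using PEI, assayed after 48 h. Coelenterazine h (5 μM) preincubated 5 min, then ACh plus modulator ranges for 5 min at 37 °C; BRET at 475/535 nm. Fit to simplified operational model with slope 1 and KB fixed from binding. 4–5 experiments in duplicate.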

Compound | Activity [1] | Activity [2] | concentration [3] [nM] | log(activity) [4] | concentration at 1.5 h [5] [nM] | concentration [6] [nM] | Activity [7] | Kp [8] | log(activity) [9] | Activity ([2]; filed as positive allosteric modulator)
Cc1ccc(-c2cnn(CC3CCCC3)c2)c(-c2ccc(N)c([N+](=O)[O-])c2)n1 | inactive | inactive | 982 | -1.29 | 657 | 2430 | inactive | 0.3 | 0.39 | 
Cc1ccc(-c2cnn(CC3CCCC3)c2)c(-c2ccc3c(c2)C(=O)N(C)C3)n1 | inactive |  | 481 | -0.45 | 14 | 2440 | inactive | 0.1 | 0.99 | Active
Cc1ccc(-c2cnn(CC3CCCC3)c2)c(-c2ccc(F)c(F)c2)n1 | inactive | inactive | 2140 | -0.07 | 159 | 915 | inactive | 1.6 | 0.31 | 
